According to ChEMBL document CHEMBL1154956, “Stereospecific synthesis of oximes and oxime ethers of 3-azabicycles: A SAR study towards antimicrobial agents” (2010):
Values after ≈ are worked out from the molar mass of the structure shown.

Columns and labels:
Type in all cases: functional
Bacillus subtilis = test: Antibacterial activity against Bacillus subtilis by NCCLS broth microdilution method
Staphylococcus aureus = test: Antibacterial activity against Staphylococcus aureus by NCCLS broth microdilution method
Klebsiella pneumoniae = test: Antibacterial activity against Klebsiella pneumoniae by NCCLS broth microdilution method
Pseudomonas aeruginosa = test: Antibacterial activity against Pseudomonas aeruginosa by NCCLS broth microdilution method
Candida albicans = test: Antifungal activity against Candida albicans by NCCLS broth microdilution method
How it was run: (§1)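 MIC90 was taken as the lowest concentration that inhibited 90% of pathogen growth after incubation, reported in μg/mL. Broth dilution followed the NCCLS reference standards: M27-A for yeasts and the proposed standard for conidium-forming filamentous fungi. Fluconazole was the reference drug.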

Candida parapsilosis = test: Antifungal activity against Candida parapsilosis by NCCLS broth microdilution method; how it was run: as §1
Aspergillus niger = test: Antifungal activity against Aspergillus niger by NCCLS broth microdilution method; how it was run: as §1
Cryptococcus neoformans = test: Antifungal activity against Cryptococcus neoformans by NCCLS broth microdilution method; how it was run: as §1
[1] = Bacillus subtilis, read-out: MIC90
[2] = Staphylococcus aureus, read-out: MIC90
[3] = Klebsiella pneumoniae, read-out: MIC90
[4] = Pseudomonas aeruginosa, read-out: MIC90
[5] = Candida albicans, read-out: MIC90
[6] = Lodderomyces parapsilosis, read-out: MIC90
[7] = Aspergillus niger, read-out: MIC90
[8] = Cryptococcus neoformans, read-out: MIC90

Row | Compound | MIC90 (Bacillus subtilis; [1]) [µg/mL] | MIC90 (Staphylococcus aureus; [2]) [µg/mL] | MIC90 (Klebsiella pneumoniae; [3]) [µg/mL] | MIC90 (Pseudomonas aeruginosa; [4]) [µg/mL] | MIC90 (Candida albicans; [5]) [µg/mL] | MIC90 (Candida parapsilosis; [6]) [µg/mL] | MIC90 (Aspergillus niger; [7]) [µg/mL] | MIC90 (Cryptococcus neoformans; [8]) [µg/mL] | MIC90 (Staphylococcus aureus) [µg/mL] | MIC90 (Klebsiella pneumoniae) [µg/mL] | MIC90 (Pseudomonas aeruginosa) [µg/mL] | MIC90 (Candida albicans) [µg/mL] | MIC90 (Candida parapsilosis) [µg/mL] | MIC90 (Aspergillus niger) [µg/mL] | MIC90 (Cryptococcus neoformans) [µg/mL] | MIC90 (Bacillus subtilis) [µg/mL]
1 | CON=C1C2CC(C)CC1C(c1ccc(Cl)cc1)NC2c1ccc(Cl)cc1 (configuration not stated) | 16 (≈ 39.7 µM) | 16 (≈ 39.7 µM) | 8 (≈ 19.8 µM) | 32 (≈ 79.3 µM) | 32 (≈ 79.3 µM) | 16 (≈ 39.7 µM) | 64 (≈ 159 µM) | 16 (≈ 39.7 µM) |  |  |  |  |  |  |  | 
2 | CC1CC2C(=NO)C(C1)C(c1ccccc1F)NC2c1ccccc1F (stereo in doubt; 49a) | 16 (≈ 44.9 µM) |  |  |  |  |  |  |  | 8 (≈ 22.4 µM) | 16 (≈ 44.9 µM) | 32 (≈ 89.8 µM) | 64 (≈ 180 µM) | 128 (≈ 359 µM) | 64 (≈ 180 µM) | 64 (≈ 180 µM) | 
3 | CO/N=C1\C2CCCC1(C)C(c1ccccc1OC)NC2c1ccccc1OC (configuration not stated) | 32 (≈ 81.1 µM) | 32 (≈ 81.1 µM) | 32 (≈ 81.1 µM) | 64 (≈ 162 µM) | 64 (≈ 162 µM) | 64 (≈ 162 µM) | 128 (≈ 324 µM) | 128 (≈ 324 µM) |  |  |  |  |  |  |  | 
4 | COc1ccccc1C1NC(c2ccccc2OC)C2(C)CCCC1/C2=N\O (configuration not stated) | 64 (≈ 168 µM) | 64 (≈ 168 µM) | 128 (≈ 336 µM) | 128 (≈ 336 µM) | > 128 | 128 (≈ 336 µM) | 128 (≈ 336 µM) | 64 (≈ 168 µM) |  |  |  |  |  |  |  | 
5 | CO/N=C1\C2CCCC1(C)C(c1ccccc1Cl)NC2c1ccccc1Cl (configuration not stated) | 32 (≈ 79.3 µM) | 4 (≈ 9.92 µM) | 8 (≈ 19.8 µM) | 8 (≈ 19.8 µM) | 32 (≈ 79.3 µM) | 4 (≈ 9.92 µM) | 16 (≈ 39.7 µM) | 4 (≈ 9.92 µM) |  |  |  |  |  |  |  | 
6 | CC12CCCC(/C1=N\O)C(c1ccc(Br)cc1)NC2c1ccc(Br)cc1 (configuration not stated) | > 128 | 64 (≈ 134 µM) | > 128 | > 128 | > 128 | > 128 | 128 (≈ 268 µM) | 128 (≈ 268 µM) |  |  |  |  |  |  |  | 
7 | COc1ccc(C2NC(c3ccc(OC)cc3)C3(C)CCCC2/C3=N\O)cc1 (configuration not stated) | 128 (≈ 336 µM) | 32 (≈ 84.1 µM) | 64 (≈ 168 µM) | > 128 | 128 (≈ 336 µM) | > 128 | 128 (≈ 336 µM) | > 128 |  |  |  |  |  |  |  | 
8 | CO/N=C1\C2CCCC1(C)C(c1ccc(F)cc1)NC2c1ccc(F)cc1 (configuration not stated) | 32 (≈ 86.4 µM) | 8 (≈ 21.6 µM) | 16 (≈ 43.2 µM) | 16 (≈ 43.2 µM) | 8 (≈ 21.6 µM) | 8 (≈ 21.6 µM) | 32 (≈ 86.4 µM) | 16 (≈ 43.2 µM) |  |  |  |  |  |  |  | 
9 | CO/N=C1\C2CCCC1(C)C(c1ccccc1F)NC2c1ccccc1F (configuration not stated) | 16 (≈ 43.2 µM) | 4 (≈ 10.8 µM) | 4 (≈ 10.8 µM) | 8 (≈ 21.6 µM) | 4 (≈ 10.8 µM) | 8 (≈ 21.6 µM) | 16 (≈ 43.2 µM) | 8 (≈ 21.6 µM) |  |  |  |  |  |  |  | 
10 | CC1CC2C(=NO)C(C1)C(c1cccc(F)c1)NC2c1cccc(F)c1 (stereo in doubt; 50a) | 128 (≈ 359 µM) | 32 (≈ 89.8 µM) | 32 (≈ 89.8 µM) | 64 (≈ 180 µM) | 128 (≈ 359 µM) | 64 (≈ 180 µM) | 64 (≈ 180 µM) | > 128 |  |  |  |  |  |  |  | 
11 | CC12CCCC(/C1=N\O)C(c1ccccc1Br)NC2c1ccccc1Br (configuration not stated) | 128 (≈ 268 µM) | 64 (≈ 134 µM) | 128 (≈ 268 µM) | > 128 | 64 (≈ 134 µM) | 64 (≈ 134 µM) | 128 (≈ 268 µM) | > 128 |  |  |  |  |  |  |  | 
12 | OC(Cn1cncn1)(Cn1cncn1)c1ccc(F)cc1F [FLUCONAZOLE] |  |  |  |  | 1 (≈ 3.27 µM) | 2 (≈ 6.53 µM) | 4 (≈ 13.1 µM) | 2 (≈ 6.53 µM) |  |  |  |  |  |  |  | 
13 | CO/N=C1\C2CCCC1(C)C(c1ccc(C)cc1)NC2c1ccc(C)cc1 (configuration not stated) | 32 (≈ 88.3 µM) | 64 (≈ 177 µM) | 64 (≈ 177 µM) | 128 (≈ 353 µM) | 128 (≈ 353 µM) | > 128 | 32 (≈ 88.3 µM) | 64 (≈ 177 µM) |  |  |  |  |  |  |  | 
14 | CON=C1C2CC(C)CC1C(c1ccc(F)cc1)NC2c1ccc(F)cc1 (configuration not stated) | 16 (≈ 43.2 µM) | 4 (≈ 10.8 µM) | 8 (≈ 21.6 µM) | 16 (≈ 43.2 µM) | 16 (≈ 43.2 µM) | 64 (≈ 173 µM) | 16 (≈ 43.2 µM) | 8 (≈ 21.6 µM) |  |  |  |  |  |  |  | 
15 | CO/N=C1\C2CCCC1(C)C(c1ccccc1)NC2c1ccccc1 (configuration not stated) | > 128 | 64 (≈ 191 µM) | 128 (≈ 383 µM) | > 128 | 128 (≈ 383 µM) | > 128 | > 128 | > 128 |  |  |  |  |  |  |  | 
16 | CC1CC2C(=NO)C(C1)C(c1ccc(F)cc1)NC2c1ccc(F)cc1 (configuration not stated) | 64 (≈ 180 µM) | 8 (≈ 22.4 µM) | 32 (≈ 89.8 µM) | 64 (≈ 180 µM) | 32 (≈ 89.8 µM) | 64 (≈ 180 µM) | 64 (≈ 180 µM) | 32 (≈ 89.8 µM) |  |  |  |  |  |  |  | 
17 | CO/N=C1\C2CCCC1(C)C(c1cccc(OC)c1)NC2c1cccc(OC)c1 (configuration not stated) | 64 (≈ 162 µM) | 32 (≈ 81.1 µM) | 128 (≈ 324 µM) | > 128 | > 128 | 64 (≈ 162 µM) | > 128 | 128 (≈ 324 µM) |  |  |  |  |  |  |  | 
18 | CC1CC2C(=NO)C(C1)C(c1cccc(F)c1)NC2c1cccc(F)c1 (stereo in doubt; 50b) |  |  |  |  |  |  |  |  | 32 (≈ 89.8 µM) | 64 (≈ 180 µM) | 32 (≈ 89.8 µM) | 64 (≈ 180 µM) | 32 (≈ 89.8 µM) | 32 (≈ 89.8 µM) | 64 (≈ 180 µM) | >128
19 | CC1CC2C(=NO)C(C1)C(c1ccc(Cl)cc1)NC2c1ccc(Cl)cc1 (configuration not stated) | 32 (≈ 82.2 µM) | 32 (≈ 82.2 µM) | 16 (≈ 41.1 µM) | 32 (≈ 82.2 µM) | 64 (≈ 164 µM) | 64 (≈ 164 µM) | 32 (≈ 82.2 µM) | 64 (≈ 164 µM) |  |  |  |  |  |  |  | 
20 | GENTAMICIN |  |  |  |  |  |  |  |  | 4 | 2 | 16 |  |  |  |  | 16
